One block for each molecule: values may come before it.
Columns and labels:
[1] = test system: neurotoxic and stimulant effects of METH; details: mouse; ref Kaushal et al., 2011, 2012; cited from earlier work
[2] = Stability of stock solutions; type: physicochemical; details: 12 h at room temperature and a week at −20 °C
Method in brief: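 Stock solutions: analyte 1.0 mg/mL in water, aripiprazole internal standard 1 mg/mL in methanol. Held 12 h at room temperature, and tested daily over 1 week during storage at −20 °C. Compared against freshly prepared standards by UPLC/MS/MS.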

[3] = test system: METH-induced dopaminergic neurotoxicity and hyperthermia; details: Swiss Webster mice, intraperitoneal; ref Seminerio et al., 2012a; cited from earlier work
[4] = test system: METH-induced memory impairment; details: mouse; ref Seminerio et al., 2012a; cited from earlier work
[5] = test system: cocaine-induced convulsions; details: mice, toxic dose of cocaine; ref Seminerio et al., 2012b; cited from earlier work
[6] = test system: both subtypes of sigma receptors; details: radioligand binding; ref Seminerio et al., 2012b; cited from earlier work
[7] = Stability of AZ66 in rat plasma at various storage conditions; type: in vitro ADME
Method in brief: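 Rat plasma QC samples at 10, 400 and 3000 ng/mL, six replicates each. Conditions: three freeze–thaw cycles at −20 °C; −20 °C for 30 days; room temperature for 12 h; processed extracts held in the autosampler at 25 °C for 24 h. Analysed by chloroform liquid–liquid extraction and UPLC/MS/MS with aripiprazole internal standard. Compared against freshly prepared standards; bias = 100×(measured−actual)/actual.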

[8] = Intravenous pharmacokinetic study in rats; type: in vivo, male Sprague–Dawley rats; details: rat
Method in brief: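 Male Sprague–Dawley rats (n = 6, 260–280 g), fasted overnight, given water after dosing and food from 4 h post-dose. Single 5 mg/kg i.v. dose via jugular-vein cannula. Blood (0.15 mL) drawn via cannula pre-dose and at 2–480 min and 12–42 h. Plasma separated at 10,000 g, 10 min, 4 °C, and stored at −20 °C. Chloroform extraction with aripiprazole internal standard, UPLC/MS/MS, then non-compartmental analysis.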

[9] = ref Seminerio et al., 2012b, cited from earlier work
[10] = processed plasma samples, auto-sampler 24 h (25 °C), spiked 10 ng/mL
[11] = processed plasma samples, auto-sampler 24 h (25 °C), spiked 400 ng/mL
[12] = rat plasma, long-term 30 days (−20 °C), spiked 10 ng/mL
[13] = rat plasma, long-term 30 days (−20 °C), spiked 400 ng/mL
[14] = rat plasma, long-term 30 days (−20 °C), spiked 3000 ng/mL
[15] = rat plasma, short-term 12 h (25 °C), spiked 10 ng/mL
[16] = rat plasma, short-term 12 h (25 °C), spiked 400 ng/mL
[17] = rat plasma, short-term 12 h (25 °C), spiked 3000 ng/mL
[18] = rat plasma, three freeze–thaw cycles (−20 °C), spiked 400 ng/mL
[19] = rat plasma, three freeze–thaw cycles (−20 °C), spiked 3000 ng/mL
[20] = male, Sprague-Dawley, plasma, iv, 5 mg/kg

SMILES: c1ccc(CCN2CCCCC2)cc1 [AC927]
effect on neurotoxic effects of METH [1]: attenuated | effect on stimulant effects of METH [1]: attenuated

Stability of stock solutions [2]: stable
SMILES: O=C1CCc2ccc(OCCCCN3CCN(c4cccc(Cl)c4Cl)CC3)cc2N1 [IS, aripiprazole, reference compound]

Stability in reconstituted samples in the auto-sampler ([7]; 25 °C for 24 h): stable | Bias [7, 10]: 1.7% | Measured concentration [7, 10]: 10.1 ± 0.2 ng/mL | Bias [7, 11]: 0.8% | Measured concentration [7, 11]: 403.2 ± 18.6 ng/mL | Measured concentration ([7]; processed plasma samples, auto-sampler 24 h (25 °C), spiked 3000 ng/mL): 3222 ± 79.4 ng/mL | Bias [7, 12]: 0.3% | Measured concentration [7, 12]: 10.2 ± 0.4 ng/mL | Bias [7, 13]: −0.4% | Measured concentration [7, 13]: 402.4 ± 7.1 ng/mL | Bias [7, 14]: −0.6% | Measured concentration [7, 14]: 3028 ± 55.0 ng/mL | Bias [7, 15]: 1.3% | Measured concentration [7, 15]: 10.2 ± 0.2 ng/mL | Bias [7, 16]: −0.5% | Measured concentration [7, 16]: 401.4 ± 3.5 ng/mL | Bias [7, 17]: 1.0% | Measured concentration [7, 17]: 3015 ± 30.6 ng/mL | Measured concentration ([7]; rat plasma, three freeze–thaw cycles (−20 °C), spiked 10 ng/mL): 10.2 ± 0.7 ng/mL | Bias [7, 18]: −0.6% | Measured concentration [7, 18]: 396.1 ± 12.7 ng/mL | Bias [7, 19]: 0.2% | Measured concentration [7, 19]: 2990 ± 42.9 ng/mL | Short-term stability in rat plasma ([7]; room temperature for 12 h (25 °C)): stable | Freeze–thaw stability in rat plasma ([7]; three freeze–thaw cycles, 10, 400 and 3000 ng/mL): stable | Long-term stability in rat plasma ([7]; −20 °C for 30 days): stable | Stability of stock solutions [2]: stable | Cmax [8, 20]: 1200 ± 200 ng/mL | MRT [8, 20]: 7.6 ± 0.7 h | Vd [8, 20]: 30.1 ± 3.6 L/kg | clearance [8, 20]: 43.3 mL/min/kg | half-life [8, 20]: 7.9 ± 0.3 h | CL (total clearance) ([8]; i.v. 5 mg/kg, n=6, mean ± SD): 43.3 ± 6.7 mL/min/kg
SMILES: CC(CCCn1c(=O)sc2cc(F)ccc21)N1CCN(C2CCCCC2)CC1 (stereo not shown) [AZ66, 3-[4-(4-cyclohexylpiperazin-1-yl)pentyl]-6-fluorobenzo[d] thiazole-2(3H)-one]
effect on METH-induced dopaminergic neurotoxicity [3]: attenuate | effect on METH-induced hyperthermia [3]: attenuate | effect on memory impairment caused by repeated intake of METH [4]: attenuated the memory impairment | attenuation of cocaine-induced convulsions [5]: significantly attenuate convulsions | affinity for both subtypes of sigma receptors [6]: high nanomolar affinity | selectivity over a wide battery of CNS targets [6]: highly selective | in vitro half-life compared with CM156 ([9]; in vitro): appreciably longer half-life

SMILES: S=c1sc2ccccc2n1CCCCN1CCN(C2CCCCC2)CC1 [CM156, 3-[4-(4-cyclohexylpiperazin-1-yl)butyl]benzo[d]thiazole-2(3H)-thione]
effect on neurotoxic effects of METH [1]: attenuated | effect on stimulant effects of METH [1]: attenuated | in vitro half-life ([9]; rat liver microsomes): 4.62 min

Source: paper PMC4122523 (Biomedical chromatography : BMC, 2013)
